Sampled rows, rich in hits. Any-hit rate of the full collection: about 3.7%.
KCNK3 inh: human KCNK3 channel inhibition, primary screen; O14649; CHO-KCNK3 thallium flux, FluxOR fluorescence; stronger effect = lower value; B-score at 10 µM; actives 0.84% (n = 340,000); AID 602410;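 active = B-score under library mean minus 4 SD, starting fluorescence ratio at most library mean plus 5 SD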;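 note: more negative B-score means stronger inhibition of thallium flux through KCNK3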
hERG rescue: shields human hERG channel from block by proarrhythmic agents; Q12809; actives 0.51% (n = 310,000); CHO-hERG, FluxOR thallium flux, dofetilide IC70 present; activation (rescue from dofetilide block), less the hit threshold, % at 10 µM;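 active = activation above the mean of controls blocked by dofetilide plus 5 SD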;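 note: thallium influx through hERG after potassium depolarization seen as dye fluorescence rise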
Kir21 inh: Kir2.1 (mouse) channel inhibition. actives 0.85% (n = 310,000). HEK293-Kir2.1, FluxOR thallium flux fluorescence; stronger effect = lower value. AID 1672. P35561. B-score at 10 µM;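 active = fluorescence ratio B-score at or below minus 3 SD of library scores, with starting-brightness B-score within 2 SD, cut at about -4.2 in these data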;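 note: channel flux triggered by added potassium and thallium sulfate stimulus; B-score of peak minus minimum fluorescence over baseline after thallium stimulus; more negative B-score means stronger Kir2.1 block with less thallium influx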
Target sequence (P35561 whole entry, looked up): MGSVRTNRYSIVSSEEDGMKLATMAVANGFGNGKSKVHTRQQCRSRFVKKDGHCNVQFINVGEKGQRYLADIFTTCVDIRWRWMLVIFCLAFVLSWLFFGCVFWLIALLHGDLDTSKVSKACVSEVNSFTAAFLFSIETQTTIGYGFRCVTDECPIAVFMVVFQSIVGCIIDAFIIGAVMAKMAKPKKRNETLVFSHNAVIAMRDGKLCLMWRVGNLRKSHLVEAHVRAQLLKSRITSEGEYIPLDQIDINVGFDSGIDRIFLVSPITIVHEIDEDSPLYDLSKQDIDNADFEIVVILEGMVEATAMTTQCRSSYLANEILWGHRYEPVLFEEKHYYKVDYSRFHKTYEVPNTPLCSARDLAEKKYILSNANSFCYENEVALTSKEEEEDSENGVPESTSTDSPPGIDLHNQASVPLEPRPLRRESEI
KCNQ1 inh: human KCNQ1 channel inhibition; P51787; CHO-K1 KCNQ1, FluxOR thallium flux fluorescence; stronger effect = higher value; B-score at 10 µM; actives 1.3% (n = 310,000); AID 2642;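 active = compounds whose thallium flux B-score, printed positive for inhibition, exceeds three library SD while starting fluorescence stays within three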;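 note: channel opened by potassium depolarization with thallium stimulus after 20 min compound exposure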
KCNK9 inh: inhibitors of human KCNK9 two-pore domain potassium channel; Q9NPC2; actives 1.2% (n = 310,000); B-score at 10 µM; HEK293 KCNK9, FluxOR thallium flux fluorescence; stronger effect = lower value;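 active = ratio B-score over 3 SD below the library mean, with starting fluorescence within 5 SD of its mean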;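 note: negative B-score means less thallium flux so channel inhibition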
KCNQ1 act: potentiates or activates the human KCNQ1 potassium channel; P51787; CHO-K1 KCNQ1, thallium flux FluxOR fluorescence; stronger effect = higher value; B-score at 10 µM; actives 0.35% (n = 310,000);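 active = fluorescence ratio B-score, a plate-corrected score, at least three library SD, with initial intensity B-score within 5 SD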
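Doses: Single concentration per compound, DMSO matched to controls | Test system: KCNQ1-transfected CHO-K1 cells | Timing: 90 min dye loading and 20 min compound exposure, both at room temperature | Measured by: Kinetic FluxOR thallium fluorescence, 10-s 1-Hz baseline, 110-s post-stimulus read | Medium: Assay buffer with matched DMSO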
KCNK3 inh conf: confirmation of human KCNK3 two-pore domain potassium channel inhibitors | shares compounds with KCNK3 inh | CHO-KCNK3 thallium flux, FluxOR fluorescence; 0% buffer, 100% carvedilol maximal block | ratio percent of control, % at 10 µM | actives 99% (n = 2,400) | AID 651638;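 active = ratio percent of control, averaged over triplicates, above buffer control mean plus 5 SD, cut at about 64% in these data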;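 note: ratio is the fluorescence rise from min to max over baseline after thallium stimulus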
KCNK3 noninduced: KCNK3 inhibitor counter-screen hit in non-induced cells; shares compounds with KCNK3 inh; non-induced KCNK3 parental cells, FluxOR thallium flux; stronger effect = lower value; thallium flux ratio (lower = more inhibition) at 10 µM; actives 40% (n = 2,400);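 active = thallium flux ratio, averaged over three wells, more than 5 SD below the buffer control mean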;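 note: host cells are CHO cells without KCNK3 induction; ratio is peak minus trough fluorescence over baseline then normalized to buffer controls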
An asterisk follows results filed as active.

For COC(=O)c1ccccc1NC(=O)c1ccc(COc2cc(C)cc(C)c2)o1 the results were KCNK3 inh -9.46*, hERG rescue -6.9, Kir21 inh 1.03, KCNQ1 inh inactive, KCNK9 inh inactive, KCNQ1 act inactive, KCNK3 inh conf 86.7* and KCNK3 noninduced inactive.
Screening Cc1c(CC(=O)O)c(=O)oc2c(C)c(OCc3c(F)cccc3Cl)ccc12 returned KCNK3 inh inactive, hERG rescue -13.6, Kir21 inh 0.41, KCNQ1 inh inactive, KCNK9 inh inactive and KCNQ1 act inactive.
Screening O=C(Nc1ccc2nc(SCc3ccc(Cl)cc3)sc2c1)c1ccccc1C(=O)N1CCOCC1 returned KCNK3 inh -8.74*, hERG rescue -23.0, Kir21 inh 0.08, KCNQ1 inh 6*, KCNK9 inh inactive, KCNQ1 act inactive, KCNK3 inh conf 97.0* and KCNK3 noninduced inactive.
CC(C1CC1)N(Cc1ccccc1)C(=S)Nc1ccccc1 (configuration not stated) was read as KCNK3 inh -11.7*, hERG rescue -7.7, Kir21 inh -0.75, KCNQ1 inh inactive, KCNK9 inh inactive, KCNQ1 act inactive, KCNK3 inh conf 113.0* and KCNK3 noninduced inactive.
Screening Cc1c(Cl)cccc1NC(=O)N1CCCN(c2nc(-c3ccccc3)ns2)CC1 returned KCNK3 inh inactive, hERG rescue -10.0, Kir21 inh 0.88, KCNQ1 inh inactive, KCNK9 inh inactive and KCNQ1 act inactive.
S=C(c1ccc(-c2cc(Cl)ccc2Cl)o1)N1CCOCC1 was read as KCNK3 inh -8.85*, hERG rescue -9.0, Kir21 inh 0.7, KCNQ1 inh inactive, KCNK9 inh inactive, KCNQ1 act inactive, KCNK3 inh conf 125.7* and KCNK3 noninduced 0.138*.
`Cc1sc2nc(SCC(=O)NCCCO)n(-c3ccccc3)c(=O)c2c1C` gave KCNK3 inh inactive, hERG rescue -8.0, Kir21 inh 0.17, KCNQ1 inh inactive, KCNK9 inh inactive and KCNQ1 act inactive.
Screening Cc1sc2ncnc(N3CCC(C(=O)NNC(=O)c4ccc(Cl)cc4)CC3)c2c1C returned KCNK3 inh inactive, hERG rescue -14.8, Kir21 inh 1.13, KCNQ1 inh inactive, KCNK9 inh inactive and KCNQ1 act inactive.
`COc1ccc(C)cc1-n1c(SCC(=O)Nc2cc(C)on2)nc2sc(C)c(C)c2c1=O` gave KCNK3 inh -11.2*, hERG rescue -7.5, Kir21 inh -0.36, KCNQ1 inh inactive, KCNK9 inh inactive, KCNQ1 act inactive, KCNK3 inh conf 128.0* and KCNK3 noninduced inactive.
For O=C1c2ccccc2C(Nc2ccc3c(c2)OCO3)N1Cc1ccco1 (configuration not stated) the results were KCNK3 inh inactive, hERG rescue -14.1, Kir21 inh 0.36, KCNQ1 inh inactive, KCNK9 inh inactive and KCNQ1 act inactive.
`COc1ccc2c(COC(=O)c3ccc(C)c(S(=O)(=O)N4CCOCC4)c3)cc(=O)oc2c1` gave KCNK3 inh inactive.
Screening Cc1cc(C)c(S(=O)(=O)c2cccc(Cl)c2)c(Cl)n1 returned KCNK3 inh inactive, hERG rescue -9.3, Kir21 inh -0.36, KCNQ1 inh inactive, KCNK9 inh inactive and KCNQ1 act inactive.
For CCC(C)n1c(OC)nc2c1c(=O)n(C)c(=O)n2C (configuration not stated) the results were KCNK3 inh inactive, hERG rescue -6.0, Kir21 inh -1.08, KCNQ1 inh inactive, KCNK9 inh inactive and KCNQ1 act inactive.
